# Compound activity from PubChem.
# Arbovirus inh: antivirals against arbovirus infection; arbovirus infection cell-based antiviral screen; inhibition, % at 10 µM; 200,000 tested, 0.37% active; AID 1251; in the data active = inhibition above about 30%
# PKD1 inh: inhibitors of human PKD1 kinase; Q15139; PKD1 kinase fluorescence polarization assay; inhibition, % (no concentration beside the values); 200,000 tested, 0.056% active; AID 797; in the data active = inhibition above about 50%
# Cl transport mod: modulates chloride dependent transport by human KCC2; 190,000 tested, 2.2% active; Q9H2X9; KCC2 cells, thallium flux FluoZin-2 fluorescence; B-score of Tl+ flux slope (higher = more flux/activation; lower = inhibition) at 10 µM;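 active = thallium flux slope and its plate-corrected score both differing from the plate sample mean at a set confidence after two filtering rounds, in either direction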;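 also: slope of fluorescence scaled to starting intensity during 10 to 20 s after thallium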
# ROMK primary: modulators of human ROMK potassium channel; P48048; AID 1918; Tet-inducible ROMK, thallium flux fluorescence; actives lie on both sides; B-score at 10 µM; 130,000 tested, 2% active;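 active = signal ratio slope over the read window, or its plate-corrected B-score, at least 3 SD from the plate mean, either direction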;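 also: B-score of the F/F0 ratio slope over 7 to 12 s after thallium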
# m-calpain inh: inhibitors of pig calpain II; purified calpain II, fluorogenic peptide substrate, 30 min; inhibition, % at 16 µM; 220,000 tested, 0.37% active;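 active = inhibition above about 50%, limit read from the data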
# Mdm2 ligase inh: blocks human Mdm2 ubiquitin ligase activity; AID 1230; cell-based MDM2 ubiquitination luciferase reporter, 2 h; 0 = plate control, 100 = twice control, blank-subtracted; 210,000 tested, 0.11% active; signal enhancement, % at 5 µM;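 active = signal enhancement of 30% or more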;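 also: luminescence tracks abundance of the self-degrading MDM2-luciferase fusion protein; higher signal means inhibition of MDM2 E3 ligase activity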
#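 Assay system: stable mammalian line carrying autodegrading MDM2–luciferase fusion reporter; amount: 2000 cells seeded into each well; buffer or medium: DMEM; benchmarks: plate control and blank wells; signal: luciferase luminescence; timing: 2 h compound exposure at 37 °C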
# * hit, by the source's call; i = inactive; / = not tested or not shown. A selection: hits, their analogues and other compounds. The true share with any hit is near 3.7%.
SMILES,Arbovirus inh,PKD1 inh,Cl transport mod,ROMK primary,m-calpain inh,Mdm2 ligase inh
C=CCN(C(=O)c1cccc(N2C(=O)C3CC=CC(C)C3C2=O)c1)c1ccccc1 (stereo unspecified),30.2*,-3.6,-1.23,-0.215,-39.0,-5.2
CCOC(=O)C(Cc1ccccc1)c1ccnc2nc(N)nn12 (stereo unspecified),5.8,1.3,-1.8,-1.88,-87.0,-9.4
CCOc1ccc(CCNC(=O)COC(=O)c2cc(OC)cc(OC)c2)cc1OCC,-0.8,0.4,-1.69,-0.424,13.2,3.8
N#Cc1nc(Cc2ccccc2)oc1NCCN1CCOCC1,4.7,1.2,/,0.189,7.5,32.0*
COc1cc2c3nnc(-c4ccc(F)cc4)c-3cn(Cc3ccccc3F)c2cc1OC,-5.1,1.3,i,-3.95*,14.5,-4.7
CCCCN(CC)CCNC(=O)CNC(=O)Cn1ccc2ccccc2c1=O,15.3,-4.5,0.966,0.00579,52.4*,-11.1
Cc1ccc(NC2c3ncccc3C(=O)N2C2CCCCC2)cc1C (stereo unspecified),39.6*,-1.6,/,0.0316,-40.4,-16.1
CC1CCCN(C(=O)CSCC(=O)Nc2nc(-c3cccs3)cs2)C1 (stereo unspecified),1.5,-5.5,/,/,13.3,-2.6
O=C(O)c1ccc(N/N=C/c2ccc(OC(=O)c3cccc(Cl)c3)cc2)cc1,/,/,0.0129,/,54.6*,/
COC(=O)C(C)NC(=O)C1CCCN1S(=O)(=O)c1cc(C)c(Cl)cc1C (stereo unspecified),-0.3,-3.7,-4.34*,/,17.0,-11.7
Cc1ccc(CS(=O)(=O)Cc2ccc(C(=O)NCc3cccs3)o2)cc1,0.0,2.4,-1.65,-0.481,17.4,-2.9
CCCn1nnc(NC(=S)NC(=O)CC)n1,1.5,-6.2,0.109,0.191,14.2,-1.4
O=C(O)c1ccc2[nH]c3c(c2c1)CSCC3,30.8*,1.5,0.702,/,-39.0,-1.5
COc1ccc(C2NN=C(c3ccc(C)cc3)S2)cc1OC (stereo unspecified),-6.0,5.9,/,0.024,-439.4,16.7
O=C(NCc1ccc(F)cc1)C1CCCN(c2nc3ccsc3c(=O)s2)C1 (stereo unspecified),-3.1,0.4,0.0895,0.00399,-43.1,-6.4
Brc1ccc(CSc2nnc(Cc3c[nH]c4ccccc34)o2)cc1,4.3,-1.8,0.597,/,69.5*,-17.9
O=C(NC1CCN(Cc2ccccc2)CC1)c1cccc(S(=O)(=O)Nc2cc(C(F)(F)F)ccc2Cl)c1,32.8*,12.8,-0.336,-1.51,-11.2,-2.0
Cc1c(Br)c(C(=O)NCc2cc3cc(Cl)ccc3[nH]2)nn1C,-5.7,-10.0,-0.687,-0.68,2.9,11.8
Cc1ccc(Sc2ncccc2NC(=O)c2ccccc2Cl)cc1,/,/,1.04,-0.0774,-6.3,-0.2
O=C1NC[C@H](Cc2ccc(O)cc2)N(CC2CCCCC2)C1=O,/,/,0.219,/,-9.5,2.3
COc1ccc(/C=C2\N=C(SC)NC2=O)cc1,-2.3,0.7,16.2*,-1.2,4.2,-9.8
CCOC(=O)N1CCN(C(=O)C2CCCN(S(=O)(=O)c3cc(C)ccc3OC)C2)CC1 (stereo unspecified),1.0,-9.3,/,0.411,-24.2,78.6*
CCOc1cc(/C=C2/SC(=S)NC2=O)ccc1OC(=O)c1ccco1,1.6,-5.1,1.36,-1.47,26.4,-2.4
C=CCCc1ccc(C#N)c(SCc2c(C(=O)OCC)c3cc(OC(C)=O)c(Br)cc3n2C)n1,-5.4,-3.0,-1.25,/,17.9,-10.4
O=C(O)CCSc1nc2ccccc2s1,9.9,4.4,/,/,15.7,-2.3
SMILES,Arbovirus inh,PKD1 inh,Cl transport mod,ROMK primary,m-calpain inh,Mdm2 ligase inh
COCCCNC(=S)NC(=O)c1ccc(C)cc1,7.2,-5.7,1.84,1.21,3.0,-12.1
COc1cccc(C(=O)Nc2nc(-c3ccccc3)c(-c3ccccc3)o2)c1,-18.1,8.7,28.7*,/,-9.6,-9.1
O=c1oc(-c2cccs2)nc2ccc(Br)cc12,45.8*,-6.8,0.631,/,-36.4,-10.2
Cc1ccc2c(CN3CCOCC3)cc(=O)oc2c1,/,/,0.873,/,11.9,-10.9
Cc1cccc(-c2nc3ccccc3c(=O)n2NC(=O)c2ccc([N+](=O)[O-])c(C)c2)c1,-13.1,-13.6,0.0275,/,13.5,-0.3
Cc1cc(NC(=O)CSc2nc3ccsc3c(=O)n2CCCC(=O)NCCc2ccccc2)no1,-12.5,3.5,-0.134,0.709,50.3*,-1.5
